For 21 compounds, Activity and IC50 results are on record in ChEMBL document CHEMBL5223160, “Lipase-Catalyzed Synthesis and Biological Evaluation of N-Picolineamides as Trypanosoma cruzi Antiproliferative Agents” (ACS Med Chem Lett, 2023).

One series deals with Vero. Description: Cytotoxicity against african green monkey Vero cells at 10 to 600 uM incubated for 72 hrs by resazurin dye based fluorescence assay. To be noted: chlorocebus sabaeus, dose 10-600 µM. It counts as toxicity, cell-based. The essentials: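 Vero cells were exposed to compounds at 10–600 μM for 72 h at 37 °C. Viability was read by resazurin fluorescence at 590 nm. CC50 was taken as the concentration reducing cell proliferation by 50%, reported ± standard deviation.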
(In general: Alamar Blue is a resazurin reagent that responds to reducing activity.)

Series [1] concerns Trypanosoma cruzi. The series can be described thus: Antitrypanosomal activity against GFP-expressing intracellular Trypanosoma cruzi Y trypomastigotes infected in african green monkey Vero cells assessed as decrease in number of amastigotes/100 cells incubated for 72 hrs by fluorescence based microplate reader analysis. It counts as functional, organism-based. The method in brief: (§1)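 Vero cells infected with GFP-expressing T. cruzi Y-strain parasites. After parasite removal, compounds were added at one-tenth of their Vero CC50. At 72 h postinfection, cells were lysed and parasite fluorescence was read. Percentage of infected cells and amastigotes per 100 cells were also determined, with nifurtimox as reference.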

The subject of series [2] is Trypanosoma cruzi. The series can be described thus: Antitrypanosomal activity against GFP-expressing intracellular Trypanosoma cruzi Y trypomastigotes infected in african green monkey Vero cells assessed as reduction in infected cell percentage at 40 uM incubated for 72 hrs in the presence of nifurtimox by fluorescence based microplate reader analysis. The format is functional, organism-based. The essentials: (§2)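 GFP T. cruzi Y-infected Vero cells were cotreated after parasite removal with nifurtimox at 35 μM plus test compound at 20 μM or 40 μM. At 72 h postinfection, percentage of infected cells was determined against nontreated infected controls. Significance was set at p < 0.05.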

For series [3], the system named is Trypanosoma cruzi. The series can be described thus: Antitrypanosomal activity against GFP-expressing intracellular Trypanosoma cruzi Y trypomastigotes infected in african green monkey Vero cells assessed as decrease in infection level incubated for 72 hrs by fluorescence based microplate reader analysis. The format is functional, organism-based. The essentials:
as §1

Series [4] relates to Trypanosoma cruzi. Description: Antitrypanosomal activity against GFP-expressing intracellular Trypanosoma cruzi Y trypomastigotes infected in african green monkey Vero cells assessed as inhibition of parasite proliferation incubated for 72 hrs by fluorescence based microplate reader analysis.
Series [5] relates to Trypanosoma cruzi. Description: Antitrypanosomal activity against GFP-expressing intracellular Trypanosoma cruzi Y trypomastigotes infected in african green monkey Vero cells assessed as reduction in infected cell percentage at 20 uM incubated for 72 hrs in the presence of nifurtimox by fluorescence based microplate reader analysis. The format is functional, organism-based. The essentials:
as §2

Broadly, the IC50 is the concentration that inhibits the measured activity by half.

Molecules are shown by their SMILES. Calls of active or inactive are those of the source. The calls are words filed in the database; no cut-off is given here. A value given as a limit tells only on which side of the number the result lay.

`CCCCC/C=C/C/C=C/CCCCCCCC(=O)O`: the Activity result in the series on Vero is reported as “Toxic”.

For `CC/C=C\C/C=C\C/C=C\CCCCCCCC(=O)NCc1ccccn1`, the Activity result in the series on Vero is “Non-Toxic”. On to `CCCCCCCCCCCC(=O)NCc1cccnc1`, for which the Activity entry with Vero was “Non-Toxic”. On the same count and under the same terms, then `CCCCC/C=C\C/C=C\CCCCCCCC(=O)NCc1ccccn1`, with “Non-Toxic”. With `CCCCC/C=C\C/C=C\CCCCCCCC(=O)NCc1cccnc1`, the Activity entry with Vero is recorded as “Non-Toxic”.

With `CCCCCCCC/C=C/CCCCCCCC(=O)NCc1cccnc1`, in the series on Vero, the Activity entry is on record as “Non-Toxic”. As to `CC(=O)NCc1ccncc1`, the Activity entry in the series on Vero is on record as “Non-Toxic”. Still for that read-out and setting: then `CCCCCCCCCCCC(=O)NCc1ccncc1`, with “Non-Toxic”; and `CCCCCCCC/C=C\CCCCCCCC(=O)NCc1ccccn1`, with “Non-Toxic”. Take `CCCCCCCC/C=C/CCCCCCCC(=O)NCc1ccncc1`: the Activity entry in the series with Vero is “Non-Toxic”. The same measure, in the same setting: then `CCCCCCCC/C=C\CCCCCCCC(=O)NCc1cccnc1`, with “Non-Toxic”; and `CCCCCCCCCCCCCCCCCC(=O)NCc1ccncc1`, with “Non-Toxic”. Regarding `CCCCCCCC/C=C/CCCCCCCC(=O)NCc1ccccn1`, the Activity result in the series with Vero was “Non-Toxic”. Further, the outcome in the series on Trypanosoma cruzi [1], in the series with Trypanosoma cruzi [2] and in the series with Trypanosoma cruzi [3] was Active. Further, the 50% inhibitory concentration (IC50) in the series with Trypanosoma cruzi [4] stood at 47.6 µM. For the compound `CCCCCC(=O)NCc1ccncc1`, the Activity result with Vero is recorded as “Non-Toxic”. On the same count and under the same terms, then `CCCCCCCCCCCCCCCCCC(=O)NCc1cccnc1`, with “Non-Toxic”. Consider `CCCCCCCCCCCC(=O)NCc1ccccn1`, for which, in the series on Vero, the Activity result was “Non-Toxic”. Further, the IC50 in the series with Trypanosoma cruzi [4] is > 100 µM. Consider `CC/C=C/C/C=C/C/C=C/CCCCCCCC(=O)O`, for which the Activity result in the series on Vero is “Toxic”. Same read-out and setting: to `CCCCCCCCCCCCCCCC(=O)NCc1ccncc1` belongs “Non-Toxic”; to `CCCCCCCCC/C=C\CCCCCCC(=O)O`, “Toxic”. The same measure, in the same setting: then `CC/C=C\C/C=C\C/C=C\CCCCCCCC(=O)NCc1cccnc1`, with “Non-Toxic”. In the case of `CCCCCCCCCCCCCCCCCC(=O)NCc1ccccn1`, the Activity result in the series on Vero was “Non-Toxic”. For the same compound, the result in the series on Trypanosoma cruzi [1], with Trypanosoma cruzi [5] and with Trypanosoma cruzi [3] was Active. The IC50 in the series with Trypanosoma cruzi [4] turned out to be 16.4 µM.
